Measured values of several laboratories.
Converted amounts (≈) assume the structure as drawn.
Observed: microbial growth

CCCCCCC#Cc1cncc(-c2nnc(SCc3cc([N+](=O)[O-])cc([N+](=O)[O-])c3)n2C2CCNCC2)c1  MIC (Enterobacter cloacae; broth dilution; DSM30054): > 64 µg/mL
Cc1cc(O)cc(Nc2nnc(-c3n[nH]c4ccc(C)cc34)s2)c1  MIC (Serratia marcescens; ATCC8100): 125 µg/mL (≈ 370 µM)
CO/N=C(\C(=O)N[C@@H]1C(=O)N2C(C(=O)O)=CCS[C@H]12)c1csc(N)n1  MIC (Enterobacter cloacae; broth dilution; ATCC13047): 2 µg/mL (≈ 5.22 µM)
COc1ccc(N=Nc2c(N)nn3c(-c4ccc(C)cc4)cc(-c4ccc(OCc5ccccc5)cc4)nc23)cc1  MIC (Enterobacter cloacae; ATCC23355): 31.3 µg/mL (≈ 57.9 µM)
CCCCCCC#Cc1cncc(-c2nnc(SCc3cc([N+](=O)[O-])cc([N+](=O)[O-])c3)n2CCOC2OC(CN)C(O)C2O)c1 (stereo not shown)  MIC (Enterobacter cloacae; broth dilution; DSM30054): 64 µg/mL (≈ 99.7 µM)
Cc1ccc(-c2cc(-c3ccc(OCc4ccccc4)cc3)nc3c(N=Nc4ccc(F)cc4)c(N)nn23)cc1  MIC (Enterobacter cloacae; ATCC23355): 31.3 µg/mL (≈ 59.2 µM)
CCCCCCC#Cc1cncc(-c2nnc(SCc3ccc([N+](=O)[O-])o3)n2CCCN)c1  MIC (Enterobacter cloacae; broth dilution; DSM30054): > 64 µg/mL
COc1ccc(N=Nc2c(N)nn3c(-c4ccc(Cl)cc4Cl)cc(-c4ccc(OCc5ccccc5)cc4)nc23)cc1  MIC (Enterobacter cloacae; ATCC23355): 62.5 µg/mL (≈ 105 µM)
CCCCCCC#Cc1cncc(-c2nnc(SCc3cc([N+](=O)[O-])cc([N+](=O)[O-])c3)n2CCCN)c1  MIC (Enterobacter cloacae; broth dilution; DSM30054): > 64 µg/mL
Cc1ccc2[nH]nc(-c3nnc(Nc4ccc(F)cc4)s3)c2c1  MIC (Serratia marcescens; ATCC8100): 56.9 µg/mL (≈ 175 µM)
Nc1nn2c(-c3ccc(Cl)cc3Cl)cc(-c3ccc(OCc4ccccc4)cc3)nc2c1N=Nc1ccc(F)cc1  MIC (Enterobacter cloacae; ATCC23355): 15.6 µg/mL (≈ 26.7 µM)
CC[C@H]1OC(=O)[C@H](C)[C@@H](O[C@H]2C[C@@](C)(OC)[C@@H](O)[C@H](C)O2)[C@H](C)[C@@H](O[C@@H]2O[C@H](C)C[C@H](N(C)C)[C@H]2O)[C@](C)(O)C[C@@H](C)CN(C)[C@H](C)[C@@H](O)[C@]1(C)O  MIC (Enterobacter cloacae; broth dilution; ATCC13047): 4 µg/mL (≈ 5.34 µM)
Cc1ccc2[nH]nc(-c3nnc(Nc4ccc([N+](=O)[O-])cc4)s3)c2c1  MIC (Serratia marcescens; ATCC8100): 56.2 µg/mL (≈ 159 µM)
Cc1ccc(N=Nc2c(N)nn3c(-c4ccc(C)cc4)cc(-c4ccc(OCc5ccccc5)cc4)nc23)cc1  MIC (Enterobacter cloacae; ATCC23355): 15.6 µg/mL (≈ 29.7 µM)
CN(C)[C@@H]1C(O)=C(C(N)=O)C(=O)[C@@]2(O)C(O)=C3C(=O)c4c(O)cccc4[C@@](C)(O)[C@H]3C[C@@H]12  MIC (Enterobacter cloacae; broth dilution; ATCC13047): 2 µg/mL (≈ 4.5 µM)
Cc1ccc2[nH]nc(-c3nnc(Nc4ccc(F)cc4Cl)s3)c2c1  MIC (Serratia marcescens; ATCC8100): 85.2 µg/mL (≈ 237 µM)
